How the values were obtained:
[1] = Inhibition of HCV NS4A tagged recombinant single chain NS3 protease after 15 mins; design: species or system Hepacivirus hominis
[2] = Bioavailability in dog; type: ADME, organism-based, Canis lupus familiaris; conditions: in vivo
[3] = Selectivity for HCV NS3 protease over human neutrophil elastase
In short: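 Ratio of inhibitory activity against human neutrophil elastase to that against HCV protease (HNE/HCV), taken as selectivity. HCV activity was from a continuous protease assay using NS4A-tethered single-chain NS3 serine protease, giving Ki* as the equilibrium constant for reversible covalent binding of the electrophilic ketone to the active-site serine. Compounds were tested as P1-epimer diastereomer mixtures.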

[4] = tested on: Hepatitis C virus; assay: Antiviral activity against HCV in human hepatoma cells assessed as inhibition of RNA replication by replicon assay; type: functional, Hepacivirus hominis
[5] = AUC in monkey at 3 mg/kg, po; type: ADME, organism-based, Macaca mulatta; design: dose 3 mg/kg, route oral; conditions: rhesus monkey, plasma

Work on CC(C)(C)NC(=O)N[C@H](C(=O)N1C[C@H]2[C@@H]([C@H]1C(=O)NC(CC1CCC1)C(=O)C(N)=O)C2(C)C)C(C)(C)C (stereo not given in full) [BOCEPREVIR] yielded a Ki [1] of 14 nM, a bioavailability [2] of 34% and a Ratio [3] of 2200. The EC90 [4] was 350 nM and the AUC [5] was 0.12 µM·h.

— ChEMBL document CHEMBL1156160, “The introduction of P4 substituted 1-methylcyclohexyl groups into Boceprevir: a change in direction in the search for a second generation HCV NS3 protease inhibitor” (Bioorg Med Chem Lett, 2010)
